Paper PMC8745002 (European journal of immunology, 2021)

How the values were obtained:
SRBC-vaccinated mice [1] = test: SRBC-specific IgM and IgG1 detection in plasma by flow cytometry; type: in vivo, C57/BL6 mice; conditions: mice receiving FX1 (80 mg/kg once daily)
Outline: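 Plasma taken on day 11 from SRBC-vaccinated (100 µL 10% i.p.) male C57/BL6 mice given compound or vehicle (100 µL) from day 3, diluted 1:5 in PBS. 5 µL incubated with 20 µL 2% SRBC for 5 min, then 20 min with fluorescent anti-mouse IgM or IgG1. Washed, fixed in 1% PFA, read by flow with isotype controls. MFI normalised to unvaccinated-mouse plasma, as fold change.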

[2] = In vitro plasma stability assay, human plasma; type: in vitro ADME; conditions: 37 °C
Outline: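 Compound in DMSO, diluted to a 0.1 mM working solution in DMSO:water (1:1, v/v). Mouse, rat or human plasma thawed and pre-warmed at 37 °C, then mixed 100:1 (plasma:working solution). Incubated at 37 °C, 5% CO2, shaking at 200 rpm. Half-life determined from this plasma incubation.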

[3] = In vitro plasma stability assay, mouse plasma; type: in vitro ADME; conditions: 37 °C, comparison in words
SRBC-vaccinated mice [4] = test: Mouse pan IgG and IgM ELISA; type: in vivo, C57/BL6 mice; conditions: 11 days after vaccination
Outline: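 Male C57/BL6 mice, 8–12 weeks old, given 100 µL 10% SRBC i.p. on day 0. From 3 days later, 8-day course of test compound (100 µL vehicle, once or three times daily, 5 h apart) or vehicle on the same schedule. Plasma collected at CO2 euthanasia on day 11. Total IgG and IgM measured by commercial ELISA kit per manufacturer. Welch test.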

BCL6 = conditions: cited from earlier work
SRBC-vaccinated mice [5] = test: SRBC vaccination mouse model, flow cytometry of splenic cells; type: in vivo, C57/BL6 mice; conditions: FX1 80 mg/kg once daily, 8-day course; spleen, day 11
Outline: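 Male C57/BL6 mice, 8–12 weeks old, given 100 µL 10% SRBC i.p. on day 0. Compound dosed in 100 µL vehicle from day 3; vehicle controls matched. Spleens taken on day 11 and meshed through a 70 µm strainer. Cells spun 2000 rpm for 10 min, washed in PBS with 2% FBS. Two million mononuclear cells stained for surface and intracellular markers, analysed on a 4-laser LSRII.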

[6] = cited from earlier work
rhesus macaque = conditions: FX1 treatment; cited from earlier work

T1/2 in human plasma [2]: 3.29 h
total titer of plasma pan IgG and IgM vs vehicle (SRBC-vaccinated mice [4]): no difference
Compound: O=C(O)CCN1C(=O)/C(=C2/C(=O)Nc3ccc(Cl)cc32)SC1=S [FX1]
SRBC-specific IgM and IgG1 vs vehicle (SRBC-vaccinated mice [1]): Lower
stability (T1/2) in mouse plasma [3]: significantly longer stability over AP-4-287 in mouse plasma
affinity compared with natural ligand (SMRT) (BCL6): higher affinity than its natural ligand (SMRT)
GC B cells (SRBC-vaccinated mice [5]): can lower GC B
frequency of CD4+ Tfh within GCs (SRBC-vaccinated mice [5]): did not reduce
aqueous solubility [6]: poor aqueous solubility
lymphoid hyperplasia (rhesus macaque): reversal of lymphoid hyperplasia
